Results pooled from the literature.
Lines come from different studies, so protocols differ.
Target: BMP-2-inducible protein kinase (BMP2K, Homo sapiens, UniProt Q9NSY1)

SMILES	read-out	method	tested at	remaining binding
CNC(=O)Nc1ccc2c(c1)CC[C@@]21OC(=O)N(CC(=O)N(Cc2ccc(F)cc2)[C@@H](C)C(F)(F)F)C1=O	cell-free assay	competition with immobilised ligand	1 µM	98%
C[C@@H]1CCN(c2nccc(-c3cnn4ncccc34)n2)C1	binding	–	1 µM	97%
Cc1c(C(=O)O)cc(-c2ccc(C3CCNCC3)cc2)c2ccc(-c3ccc(C(F)(F)F)cc3)cc12	binding	competition with immobilised ligand	1 µM	83%
CN(C)c1ncc(F)c(-c2cnn3ncccc23)n1	binding	–	1 µM	100%
Cc1cc(C)c(-n2ccn3nc(-c4cccnc4)cc23)cc1NC(=O)c1cc(C#N)cc(S(F)(F)(F)(F)F)c1	cell-free assay	competition with immobilised ligand	0.1 µM	94.7%
COc1cnc(Nc2cccc(S(N)(=O)=O)c2)nc1N1CCN(c2ccccc2)CC1	binding	competition with immobilised ligand	1 µM	57%
CN(C)c1ncnc(-c2ccc3nc(Nc4cc(CN5CCN(C(=O)CC(F)(F)F)CC5)ccn4)[nH]c3c2)c1Cl	cell-free assay	competition with immobilised ligand	1 µM	100%
Nc1ncc2c(n1)-c1c([nH]c3ccc(C#CC4CC4)cc13)CCCC2	binding	competition with immobilised ligand	1 µM	88%
CN(c1nccc(-c2cnn3ncccc23)n1)C1CC1	binding	–	1 µM	100%
O=C(c1ccc(Nc2nccc(-c3cc4ccccc4s3)n2)cc1)N1CCC(N2CCCC2)CC1	binding	competition with immobilised ligand	1 µM	0.5%
FC(F)(F)Oc1cccc(-c2cnc3ccc(-c4ccncc4)nn23)c1	binding	competition with immobilised ligand	5 µM	8.3%
O=C(NCCCN1CCOCC1)c1ccc(Nc2ncc(Cl)c(-c3ccc(Cl)s3)n2)cc1	binding	competition with immobilised ligand	1 µM	0.1%
O=C(Nc1c[nH]nc1C(=O)NC1CCNCC1)c1cc(F)cc(F)c1	binding	competition with immobilised ligand	1 µM	53%
FC(F)(F)c1ccc2c(c1)nc(-c1cccnc1)n2C1CC1	cell-free assay	competition with immobilised ligand	1 µM	100%
Cc1cnn2ncc(-c3ccnc(N(C)C)n3)c2c1	binding	–	1 µM	80%
O=C(c1ccc(Nc2ncc(Cl)c(-c3ccc(Cl)s3)n2)cc1)N1CCC(N2CCCC2)CC1	binding	competition with immobilised ligand	1 µM	0.1%
N[C@H]1CCN(c2nccc(-c3cnn4ncccc34)n2)C1	binding	–	1 µM	88%
CCN1CCN(Cc2ccc(C(=O)Nc3ccc(C)c(Oc4ccc5c(c4)CC(=O)N5)c3)cc2C(F)(F)F)CC1	binding	competition with immobilised ligand	1 µM	100%
CN(C)c1nccc(-c2cnc3ncccn23)n1	binding	–	1 µM	100%
COc1cc(-c2cn(C3CCc4c(F)cccc4N(CC(F)(F)F)C3=O)nn2)ccc1-n1cnc(C)c1 (stereo not shown)	cell-free assay	competition with immobilised ligand	1 µM	100%
CC1CCCN1c1nccc(-c2cnn3ncccc23)n1 (stereo not shown)	binding	–	1 µM	95%
COc1cnc(Nc2cccc(S(N)(=O)=O)c2)nc1N1CCN(c2ccccc2)C(=O)C1	binding	competition with immobilised ligand	1 µM	80%
